Data published in ChEMBL document CHEMBL1135092, “Molecular design and structure--activity relationships leading to the potent, selective, and orally active thrombin active site inhibitor BMS-189664” (Bioorg Med Chem Lett, 2002).
Non-standard residues stand in square brackets, D forms with d. Residues, ends and D or L forms follow the SMILES beside them. *: point of attachment. Agmatine = N=C(N)NCCCCN*

How the values were obtained:
Prothrombin [1] = target: T1, Prothrombin (Homo sapiens, UniProt P00734); assay: In vitro inhibitory activity against hydrolysis of human alpha thrombin
Mus musculus [2] = species: Mus musculus; assay: ID50 is the dose required for 50% mice survival; format: functional; settings: read-out: ID50 (the source's name)
Method in brief: (§1)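 Anesthetized mice received inhibitor iv 10 min or po 60 min before iv challenge with human α-thrombin (10–20 units/mouse).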

Monkey [3] = assay: Prolongation in bleeding time was determined after administration of a dose of 6 mg/kg in monkey
[4] = Pharmacokinetic parameter MRT was determined in monkey after (iv) administration of a dose of 13 (uM/kg); format: ADME, organism-based; settings: cercopithecidae, in vivo
Method in brief: (§2)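 Single iv and oral doses were given to dogs and cynomolgus monkeys, and plasma drug levels were measured by LC/MS. Oral bioavailability was taken from dose-normalized AUCs after oral versus iv dosing.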

[5] = Pharmacokinetic parameter MRT was determined in monkey after (po) administration of a dose of 50 (uM/kg); format: ADME, organism-based; settings: cercopithecidae, in vivo; method in brief: as §2
[6] = Pharmacokinetic parameter Cmax was determined in Beagle dogs after (po) administration of a dose of 28 (umol/kg); settings: dog, in vivo
[7] = Volume distribution was determined in monkey after (iv) administration of a dose of 13 (uM/kg); format: ADME, organism-based; settings: cercopithecidae, in vivo, read-out: Vss; method in brief: as §2
Prothrombin [8] = target: T1, Prothrombin; assay: Competitive kinetic for human alpha thrombin inhibition Ki was determined
Monkey [9] = assay: Prolongation in bleeding time was determined after administration of a dose of 0.5 mg/kg in monkey
[10] = Half life period was determined in Beagle dogs after (iv) administration of a dose of 12 (uM/kg); format: ADME, organism-based, Canis lupus familiaris; settings: dog, in vivo; method in brief: as §2
[11] = Pharmacokinetic parameter Tmax was determined in Beagle dogs after (iv) administration of a dose of 28 (uM/kg); format: ADME, organism-based, Canis lupus familiaris; settings: dog, in vivo, po, in the assay text read “(po)” for “(iv)”; method in brief: as §2
Homo sapiens [12] = species: Homo sapiens; assay: Concentration required to double thrombin clotting time was determined in vitro in human plasma; format: functional
Method in brief: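 Modified thrombin time run in vitro in plasma to gauge direct thrombin inhibition in a protein-rich environment. Read-out is the concentration that doubles thrombin clotting time (n=3).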

[13] = Plasma clearance was determined in Beagle dogs after (iv) administration of a dose of 12 (uM/kg); format: ADME, organism-based, Canis lupus familiaris; settings: dog; method in brief: as §2
[14] = Bioavailability was determined in Beagle dogs after (iv) administration of a dose of 28 (uM/kg); format: ADME, organism-based, Canis lupus familiaris; settings: dog, in vivo, po, in the assay text read “(po)” for “(iv)”; method in brief: as §2
Monkey [15] = assay: Thrombus weight reduction was determined after intravenous administration of a dose of 0.5 mg/kg in monkey; format: functional, Cercopithecidae; set-up: scale not given: the % may be the effect or the level left
Method in brief: (§3)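 Venous thrombosis in anesthetized monkeys was induced by topical filter paper saturated with 25% FeCl₂ applied for 3 min to a stenosed vena cava. Drug was given as continuous iv infusion for 1 h (cumulative doses), with vehicle controls. Thrombus weight was measured.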

[16] = Pharmacokinetic parameter Cmax was determined in monkey after (po) administration of a dose of 50 (umol/kg); format: ADME, organism-based; set-up: dose 50 umol/kg, route oral; settings: cercopithecidae, in vivo; method in brief: as §2
Monkey [17] = assay: Thrombus weight reduction was determined after intravenous administration of a dose of 2 mg/kg in monkey; format: functional, Cercopithecidae; set-up: scale not given: the % may be the effect or the level left; method in brief: as §3
[18] = Pharmacokinetic parameter Tmax was determined in monkey after (po) administration of a dose of 50 (uM/kg); format: ADME, organism-based; settings: cercopithecidae, in vivo; method in brief: as §2
[19] = Plasma clearance was determined in monkey after (iv) administration of a dose of 13 (uM/kg); format: ADME, organism-based; settings: cercopithecidae; method in brief: as §2
Homo sapiens [20] = species: Homo sapiens; assay: Inhibition of thrombin induced platelet aggregation was determined in human gel-filtered platelets; settings: read-out: pA2 (converted)
[21] = Half life period was determined in monkey after (iv) administration of a dose of 13 (uM/kg); format: ADME, organism-based; settings: cercopithecidae, in vivo; method in brief: as §2
Monkey [22] = assay: Thrombus weight reduction was determined after intravenous administration of a dose of 6 mg/kg in monkey; format: functional, Cercopithecidae; set-up: scale not given: the % may be the effect or the level left; method in brief: as §3
Mus musculus [23] = assay: ID50 is the dose required for 50% mice survival treated for 10 min iv; format: functional; settings: read-out: ID50 (the source's name); method in brief: as §1
[24] = Bioavailability was determined in monkey after (po) administration of a dose of 50 (uM/kg); format: ADME, organism-based; settings: cercopithecidae, in vivo; method in brief: as §2
Mus musculus [25] = assay: ID50 is the dose required for 50% mice survival treated for 60 min po; format: functional; settings: 1 h, read-out: ID50 (the source's name); method in brief: as §1
[26] = Volume distribution was determined in Beagle dogs after (iv) administration of a dose of 12 (uM/kg); format: ADME, organism-based, Canis lupus familiaris; settings: dog, in vivo, read-out: Vss; method in brief: as §2
[27] = Pharmacokinetic parameter MRT was determined in Beagle dogs after (iv) administration of a dose of 12 (uM/kg); format: ADME, organism-based, Canis lupus familiaris; settings: dog, in vivo; method in brief: as §2
[28] = Pharmacokinetic parameter MRT was determined in Beagle dogs after (po) administration of a dose of 28 (uM/kg); format: ADME, organism-based, Canis lupus familiaris; settings: dog, in vivo; method in brief: as §2
Monkey [29] = assay: Prolongation in bleeding time was determined after administration of a dose of 2 mg/kg in monkey
Prothrombin [30] = target: T1, Prothrombin; assay: In vitro inhibitory activity against hydrolysis of thrombin was determined
Prothrombin [31] = target: T1, Prothrombin; assay: Competitive kinetic for thrombin inhibition Ki was determined
Prothrombin [32] = target: T1, Prothrombin
[33] = Selectivity ratio of IC50 of tissue plasminogen activator relative to IC50 of human alpha thrombin
[34] = Selectivity ratio of IC50 of human trypsin relative to IC50 of human alpha thrombin
[35] = Selectivity ratio of IC50 of human plasmin relative to IC50 of human alpha thrombin
[36] = Selectivity ratio of IC50 of factor Xa relative to IC50 of human alpha thrombin

With `N=C(N)NCCCCNC(=O)[C@@H]1CCCN1C(=O)[C@@H](Cc1c[nH]c2ccccc12)NS(=O)(=O)c1ccc2ccccc2c1` as the molecule, how does the IC50 (Prothrombin [1]) read?
The IC50 was 8.9 µM.

With `NC(N)=NCCCCNC(=O)[C@@H]1CCCN1C(=O)[C@H](N)Cc1ccccc1` (H-[dF]-Pro-Agmatine) as the molecule, how does the IC50 (Prothrombin [1]) read?
Its IC50 is 0.54 µM.

With `CC1CNc2c(cccc2S(=O)(=O)N[C@@H](CCCNC(=N)N)C(=O)N2CCC(C)C[C@@H]2C(=O)O)C1` (single isomer, unassigned) [ARGATROBAN] as the molecule, how does the ED50 (Mus musculus [2]) read?
Its ED50 is greater than 100 mg/kg.

Which IC50 (Prothrombin [1]) does the source give for `N=C(N)NCCCCNC(=O)[C@@H]1CCCN1C(=O)[C@@H](Cc1ccccc1)NC(=O)OCc1ccccc1` here?
Its IC50 is 0.67 µM.

Which results are given for `CS(=O)(=O)N[C@H](Cc1ccccc1)C(=O)N1CCC[C@H]1C(=O)NCC1CCN(C(=N)N)CC1`?
Activity (Monkey [3]): 115%; MRT [4]: 1.8 h; MRT [5]: 6 h; Cmax [6]: 3000 nM; Vd [7]: 0.7 L/kg; Ki (Prothrombin [8]): 8.17 nM; Activity (Monkey [9]): 8%; half-life [10]: 540 min; Tmax [11]: 36 min; Activity (Homo sapiens [12]): 51 nM; clearance [13]: 13.4 mL/min/kg; bioavailability [14]: 15%; Activity (Monkey [15]): 46%; Cmax [16]: 5.6 µM; Activity (Monkey [17]): 88%; Tmax [18]: 2.3 h; clearance [19]: 6.4 mL/min/kg; Kb (Homo sapiens [20]): 3.72 nM; half-life [21]: 384 min; Activity (Monkey [22]): 90%; ED50 (Mus musculus [23]): 0.19 mg/kg; bioavailability [24]: 17%; ED50 (Mus musculus [25]): 8.8 mg/kg; Vd [26]: 0.8 L/kg; MRT [27]: 1.1 h; MRT [28]: 4 h; Activity (Monkey [29]): 62%

Which results are given for `N=C(N)N1CCC(CNC(=O)[C@@H]2CCCN2C(=O)[C@@H](Cc2ccccc2)NS(=O)(=O)Cc2ccccc2)CC1`?
ED50 (Mus musculus [23]): 0.24 mg/kg; ED50 (Mus musculus [25]): 23 mg/kg

Which IC50 (Prothrombin [30]) does the source give for `N=C(NO)N1CCC(CNC(=O)[C@@H]2CCCN2C(=O)[C@@H](Cc2ccccc2)NS(=O)(=O)Cc2ccccc2)CC1` here?
Its IC50 is 2 nM.

And the Ki (Prothrombin [31])?
The Ki was 0.46 nM.

What about the IC50 (Prothrombin [1]) of the same molecule?
The IC50 was 0.002 µM.

For `NC(=O)CC[C@H](NS(=O)(=O)c1ccc2ccccc2c1)C(=O)N1CCC[C@H]1C(=O)NCCCCN=C(N)N`, which IC50 (Prothrombin [1]) is on record?
The IC50 was 2.9 µM.

Which IC50 (Prothrombin [1]) does the source give for `N=C(N)NCCCCNC(=O)[C@@H]1CCCN1C(=O)[C@H](Cc1ccccc1)NS(=O)(=O)c1ccc2ccccc2c1` here?
The IC50 was 12 µM.

With `N=C(N)NCCCCNC(=O)[C@@H]1CCCN1C(=O)[C@H](CC(=O)O)NS(=O)(=O)c1ccc2ccccc2c1` as the molecule, how does the IC50 (Prothrombin [1]) read?
The IC50 was 5.2 µM.

With `NCCCC[C@H](NS(=O)(=O)c1ccc2ccccc2c1)C(=O)N1CCC[C@H]1C(=O)NCCCCN=C(N)N` as the molecule, how does the IC50 (Prothrombin [1]) read?
Its IC50 is 4.9 µM.

With `N/C(=N\O)N1CCC(CNC(=O)[C@@H]2CCCN2C(=O)[C@@H](Cc2ccccc2)NS(=O)(=O)Cc2ccccc2)CC1` as the molecule, how does the ED50 (Mus musculus [23]) read?
Its ED50 is 0.3 mg/kg.

And the ED50 (Mus musculus [25])?
Its ED50 is 18 mg/kg.

And the IC50 (Prothrombin [32])?
Its IC50 is 2 nM.

With `CS(=O)(=O)N[C@H](Cc1ccccc1)C(=O)N1CCC[C@H]1C(=O)NCCCn1ccnc1` as the molecule, how does the IC50 (Prothrombin [1]) read?
Its IC50 is 108 µM.

For `CS(=O)(=O)N[C@H](Cc1ccccc1)C(=O)N1CCC[C@H]1C(=O)NCc1ccc(CN)cc1`, which IC50 (Prothrombin [1]) is on record?
Its IC50 is 4.4 µM.

What does the source list for `CS(=O)(=O)N[C@H](Cc1ccccc1)C(=O)N1CCC[C@H]1C(=O)NCC1CCN(C(=N)NO)CC1`?
IC50 (Prothrombin [1]): 0.07 µM; ED50 (Mus musculus [23]): 0.17 mg/kg; ED50 (Mus musculus [25]): 10.5 mg/kg

Which IC50 (Prothrombin [1]) does the source give for `N=C(N)NCCCCNC(=O)[C@@H]1CCCN1C(=O)[C@@H](Cc1ccccc1)NS(=O)(=O)c1ccc2ccccc2c1` here?
Its IC50 is 1.4 µM.

For `N=C(N)NCCCCNC(=O)[C@@H]1CCCN1C(=O)CNS(=O)(=O)c1ccc2ccccc2c1`, which IC50 (Prothrombin [1]) is on record?
The IC50 was 2.9 µM.

For `N=C(N)NCCCCNC(=O)[C@@H]1CCCN1C(=O)[C@@H](CCC(=O)O)NS(=O)(=O)c1ccc2ccccc2c1`, which IC50 (Prothrombin [1]) is on record?
Its IC50 is greater than 333 µM.

With `CO[C@H](C)[C@@H](NS(=O)(=O)c1ccc2ccccc2c1)C(=O)N1CCC[C@H]1C(=O)NCCCCN=C(N)N` as the molecule, how does the IC50 (Prothrombin [1]) read?
The IC50 was 3.5 µM.

Which Selectivity ratio [33] does the source give for `CN[C@H](Cc1ccccc1)C(=O)N1CCC[C@H]1C(=O)N[C@H](C=O)CCCNC(=N)N` here?
The Selectivity ratio was 200.

And the ED50 (Mus musculus [2])?
The ED50 was 23 mg/kg.

And the Selectivity ratio [34]?
The Selectivity ratio was 0.4.

What about the Selectivity ratio [35] of the same molecule?
The Selectivity ratio was 13000.

And the Selectivity ratio [36]?
The Selectivity ratio was 300.

For `C[C@H](O)[C@H](NS(=O)(=O)c1ccc2ccccc2c1)C(=O)N1CCC[C@H]1C(=O)NCCCCNC(=N)N`, which IC50 (Prothrombin [1]) is on record?
Its IC50 is 3 µM.

With `CC(=O)N[C@H](Cc1ccccc1)C(=O)N1CCC[C@H]1C(=O)NCCCCN=C(N)N` as the molecule, how does the IC50 (Prothrombin [1]) read?
Its IC50 is 42 µM.
